From PMC7004521 (Cancer Science, 2019)

Test: Adverse events suspected to be study drug related, phase 1 study
Type: in vivo, human
Procedure, shortened: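 Adult patients with advanced solid tumours and confirmed MET dysregulation took oral capsules twice daily from 100 up to 600 mg in escalation, or 400 mg bid tablets, in 28-day cycles. Expansion was 600 mg bid capsules, with a switch to 400 mg bid tablets allowed. Patients were included if they had ≥1 dose and ≥1 valid post-baseline safety assessment. Events were graded by CTCAE v4.0.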

[1] = drug-related, escalation 600 mg bid n=8
[2] = drug-related, escalation 100-350 mg bid n=16
[3] = drug-related, expansion RP2D HCC n=11
[4] = drug-related, expansion RP2D gastric cancer n=9
[5] = drug-related, expansion RP2D other n=18

SMILES: CNC(=O)c1ccc(-c2cnc3ncc(Cc4ccc5ncccc5c4)n3n2)cc1F [capmatinib]
- Hypoalbuminemia, grade 3/4 [1]: 0 n (%)
- Hypophagia, all grades [1]: 0 n (%)
- Hypophagia, grade 3/4 [1]: 0 n (%)
- Lipase increased, all grades [1]: 0 n (%)
- Lipase increased, grade 3/4 [1]: 0 n (%)
- Maculo‐papular rash, all grades [1]: 0 n (%)
- Maculo‐papular rash, grade 3/4 [1]: 0 n (%)
- Myalgia, all grades [1]: 0 n (%)
- Myalgia, grade 3/4 [1]: 0 n (%)
- Nausea, all grades [1]: 3 (38) n (%)
- Nausea, grade 3/4 [1]: 0 n (%)
- Odynophagia, all grades [1]: 0 n (%)
- Odynophagia, grade 3/4 [1]: 0 n (%)
- Peripheral edema, all grades [1]: 1 (13) n (%)
- Peripheral edema, grade 3/4 [1]: 0 n (%)
- Pyrexia, all grades [1]: 0 n (%)
- Pyrexia, grade 3/4 [1]: 0 n (%)
- Stomatitis, all grades [1]: 1 (13) n (%)
- Stomatitis, grade 3/4 [1]: 0 n (%)
- Thrombocytopenia, all grades [1]: 0 n (%)
- Thrombocytopenia, grade 3/4 [1]: 0 n (%)
- Total protein decreased, all grades [1]: 1 (13) n (%)
- Total protein decreased, grade 3/4 [1]: 0 n (%)
- Upper abdominal pain, all grades [1]: 0 n (%)
- Upper abdominal pain, grade 3/4 [1]: 0 n (%)
- Vomiting, all grades [1]: 3 (38) n (%)
- Vomiting, grade 3/4 [1]: 0 n (%)
- ALT increased, all grades [2]: 0 n (%)
- ALT increased, grade 3/4 [2]: 0 n (%)
- AST increased, all grades [2]: 1 (6) n (%)
- Amylase increased, all grades [2]: 2 (13) n (%)
- Amylase increased, grade 3/4 [2]: 1 (6) n (%)
- Asthenia, all grades [2]: 4 (25) n (%)
- Asthenia, grade 3/4 [2]: 0 n (%)
- Blood bilirubin increased, all grades [2]: 3 (19) n (%)
- Blood bilirubin increased, grade 3/4 [2]: 1 (6) n (%)
- Blood creatinine increased, all grades [2]: 2 (13) n (%)
- Blood creatinine increased, grade 3/4 [2]: 0 n (%)
- Constipation, all grades [2]: 2 (13) n (%)
- Constipation, grade 3/4 [2]: 0 n (%)
- Decreased appetite, all grades [2]: 5 (31) n (%)
- Decreased appetite, grade 3/4 [2]: 1 (6) n (%)
- Diarrhea, all grades [2]: 2 (13) n (%)
- Diarrhea, grade 3/4 [2]: 0 n (%)
- Dizziness, all grades [2]: 0 n (%)
- Dizziness, grade 3/4 [2]: 0 n (%)
- Dyspepsia, all grades [2]: 0 n (%)
- Dyspepsia, grade 3/4 [2]: 0 n (%)
- Fatigue, all grades [2]: 3 (19) n (%)
- Fatigue, grade 3/4 [2]: 2 (13) n (%)
- Headache, all grades [2]: 1 (6) n (%)
- Headache, grade 3/4 [2]: 0 n (%)
- Hypoalbuminemia, all grades [2]: 3 (19) n (%)
- Hypoalbuminemia, grade 3/4 [2]: 1 (6) n (%)
- Hypophagia, all grades [2]: 2 (13) n (%)
- Hypophagia, grade 3/4 [2]: 2 (13) n (%)
- Lipase increased, all grades [2]: 1 (6) n (%)
- Lipase increased, grade 3/4 [2]: 1 (6) n (%)
- Maculo‐papular rash, all grades [2]: 0 n (%)
- Maculo‐papular rash, grade 3/4 [2]: 0 n (%)
- Myalgia, all grades [2]: 2 (13) n (%)
- Myalgia, grade 3/4 [2]: 0 n (%)
- Nausea, all grades [2]: 3 (19) n (%)
- Nausea, grade 3/4 [2]: 0 n (%)
- Odynophagia, all grades [2]: 1 (6) n (%)
- Odynophagia, grade 3/4 [2]: 0 n (%)
- Peripheral edema, all grades [2]: 3 (19) n (%)
- Peripheral edema, grade 3/4 [2]: 1 (6) n (%)
- Pyrexia, all grades [2]: 1 (6) n (%)
- Pyrexia, grade 3/4 [2]: 0 n (%)
- Stomatitis, all grades [2]: 0 n (%)
- Stomatitis, grade 3/4 [2]: 0 n (%)
- Thrombocytopenia, all grades [2]: 1 (6) n (%)
- Thrombocytopenia, grade 3/4 [2]: 0 n (%)
- Total protein decreased, all grades [2]: 1 (6) n (%)
- Total protein decreased, grade 3/4 [2]: 0 n (%)
- Upper abdominal pain, all grades [2]: 1 (6) n (%)
- Upper abdominal pain, grade 3/4 [2]: 0 n (%)
- Vomiting, all grades [2]: 4 (25) n (%)
- Vomiting, grade 3/4 [2]: 0 n (%)
- ALT increased, all grades [3]: 0 n (%)
- ALT increased, grade 3/4 [3]: 0 n (%)
- AST increased, all grades [3]: 1 (9) n (%)
- AST increased, grade 3/4 [3]: 1 (9) n (%)
- Amylase increased, all grades [3]: 0 n (%)
- Amylase increased, grade 3/4 [3]: 0 n (%)
- Asthenia, all grades [3]: 1 (9) n (%)
- Asthenia, grade 3/4 [3]: 0 n (%)
- Blood bilirubin increased, all grades [3]: 0 n (%)
- Blood bilirubin increased, grade 3/4 [3]: 0 n (%)
- Blood creatinine increased, all grades [3]: 1 (9) n (%)
- Blood creatinine increased, grade 3/4 [3]: 1 (9) n (%)
- Constipation, all grades [3]: 0 n (%)
- Constipation, grade 3/4 [3]: 0 n (%)
- Decreased appetite, all grades [3]: 2 (18) n (%)
- Decreased appetite, grade 3/4 [3]: 0 n (%)
- Diarrhea, all grades [3]: 4 (36) n (%)
- Diarrhea, grade 3/4 [3]: 0 n (%)
- Dizziness, all grades [3]: 1 (9) n (%)
- Dizziness, grade 3/4 [3]: 0 n (%)
- Dyspepsia, all grades [3]: 0 n (%)
- Dyspepsia, grade 3/4 [3]: 0 n (%)
- Fatigue, all grades [3]: 3 (27) n (%)
- Fatigue, grade 3/4 [3]: 0 n (%)
- Headache, all grades [3]: 0 n (%)
- Headache, grade 3/4 [3]: 0 n (%)
- Hypoalbuminemia, all grades [3]: 0 n (%)
- Hypoalbuminemia, grade 3/4 [3]: 0 n (%)
- Lipase increased, all grades [3]: 2 (18) n (%)
- Lipase increased, grade 3/4 [3]: 2 (18) n (%)
- Localized edema, all grades [3]: 0 n (%)
- Localized edema, grade 3/4 [3]: 0 n (%)
- Maculo‐papular rash, all grades [3]: 0 n (%)
- Maculo‐papular rash, grade 3/4 [3]: 0 n (%)
- Myalgia, all grades [3]: 0 n (%)
- Myalgia, grade 3/4 [3]: 0 n (%)
- Nausea, all grades [3]: 5 (46) n (%)
- Nausea, grade 3/4 [3]: 1 (9) n (%)
- Odynophagia, all grades [3]: 0 n (%)
- Odynophagia, grade 3/4 [3]: 0 n (%)
- Peripheral edema, all grades [3]: 3 (27) n (%)
- Peripheral edema, grade 3/4 [3]: 0 n (%)
- Pyrexia, all grades [3]: 0 n (%)
- Pyrexia, grade 3/4 [3]: 0 n (%)
- Stomatitis, all grades [3]: 0 n (%)
- Stomatitis, grade 3/4 [3]: 0 n (%)
- Thrombocytopenia, all grades [3]: 1 (9) n (%)
- Thrombocytopenia, grade 3/4 [3]: 0 n (%)
- Total protein decreased, all grades [3]: 0 n (%)
- Total protein decreased, grade 3/4 [3]: 0 n (%)
- Upper abdominal pain, all grades [3]: 0 n (%)
- Upper abdominal pain, grade 3/4 [3]: 0 n (%)
- Vomiting, all grades [3]: 3 (27) n (%)
- Vomiting, grade 3/4 [3]: 1 (9) n (%)
- ALT increased, all grades [4]: 1 (11) n (%)
- ALT increased, grade 3/4 [4]: 1 (11) n (%)
- AST increased, all grades [4]: 1 (11) n (%)
- Amylase increased, all grades [4]: 0 n (%)
- Amylase increased, grade 3/4 [4]: 0 n (%)
- Asthenia, all grades [4]: 0 n (%)
- Asthenia, grade 3/4 [4]: 0 n (%)
- Blood bilirubin increased, all grades [4]: 0 n (%)
- Blood bilirubin increased, grade 3/4 [4]: 0 n (%)
- Blood creatinine increased, all grades [4]: 0 n (%)
- Blood creatinine increased, grade 3/4 [4]: 0 n (%)
- Constipation, all grades [4]: 0 n (%)
- Constipation, grade 3/4 [4]: 0 n (%)
- Decreased appetite, all grades [4]: 0 n (%)
- Decreased appetite, grade 3/4 [4]: 0 n (%)
- Diarrhea, all grades [4]: 0 n (%)
- Diarrhea, grade 3/4 [4]: 0 n (%)
- Dizziness, all grades [4]: 0 n (%)
- Dizziness, grade 3/4 [4]: 0 n (%)
- Dyspepsia, all grades [4]: 0 n (%)
- Dyspepsia, grade 3/4 [4]: 0 n (%)
- Fatigue, all grades [4]: 3 (33) n (%)
- Fatigue, grade 3/4 [4]: 1 (11) n (%)
- Headache, all grades [4]: 1 (11) n (%)
- Headache, grade 3/4 [4]: 0 n (%)
- Hypoalbuminemia, all grades [4]: 0 n (%)
- Hypoalbuminemia, grade 3/4 [4]: 0 n (%)
- Lipase increased, all grades [4]: 0 n (%)
- Lipase increased, grade 3/4 [4]: 0 n (%)
- Localized edema, all grades [4]: 0 n (%)
- Localized edema, grade 3/4 [4]: 0 n (%)
- Maculo‐papular rash, all grades [4]: 0 n (%)
- Maculo‐papular rash, grade 3/4 [4]: 0 n (%)
- Myalgia, all grades [4]: 0 n (%)
- Myalgia, grade 3/4 [4]: 0 n (%)
- Nausea, all grades [4]: 0 n (%)
- Nausea, grade 3/4 [4]: 0 n (%)
- Odynophagia, all grades [4]: 0 n (%)
- Odynophagia, grade 3/4 [4]: 0 n (%)
- Peripheral edema, all grades [4]: 3 (33) n (%)
- Peripheral edema, grade 3/4 [4]: 0 n (%)
- Pyrexia, all grades [4]: 0 n (%)
- Pyrexia, grade 3/4 [4]: 0 n (%)
- Stomatitis, all grades [4]: 0 n (%)
- Stomatitis, grade 3/4 [4]: 0 n (%)
- Thrombocytopenia, all grades [4]: 1 (11) n (%)
- Thrombocytopenia, grade 3/4 [4]: 1 (11) n (%)
- Total protein decreased, all grades [4]: 0 n (%)
- Total protein decreased, grade 3/4 [4]: 0 n (%)
- Upper abdominal pain, all grades [4]: 0 n (%)
- Upper abdominal pain, grade 3/4 [4]: 0 n (%)
- Vomiting, all grades [4]: 0 n (%)
- Vomiting, grade 3/4 [4]: 0 n (%)
- ALT increased, all grades [5]: 1 (6) n (%)
- ALT increased, grade 3/4 [5]: 1 (6) n (%)
- AST increased, all grades [5]: 2 (11) n (%)
- Amylase increased, all grades [5]: 0 n (%)
- Amylase increased, grade 3/4 [5]: 0 n (%)
- Asthenia, all grades [5]: 1 (6) n (%)
- Asthenia, grade 3/4 [5]: 0 n (%)
- Blood bilirubin increased, all grades [5]: 0 n (%)
- Blood bilirubin increased, grade 3/4 [5]: 0 n (%)
- Blood creatinine increased, all grades [5]: 1 (6) n (%)
- Blood creatinine increased, grade 3/4 [5]: 0 n (%)
- Constipation, all grades [5]: 1 (6) n (%)
- Constipation, grade 3/4 [5]: 0 n (%)
- Decreased appetite, all grades [5]: 2 (11) n (%)
- Decreased appetite, grade 3/4 [5]: 0 n (%)
- Diarrhea, all grades [5]: 3 (17) n (%)
- Diarrhea, grade 3/4 [5]: 0 n (%)
- Dizziness, all grades [5]: 1 (6) n (%)
- Dizziness, grade 3/4 [5]: 0 n (%)
- Dyspepsia, all grades [5]: 2 (11) n (%)
- Dyspepsia, grade 3/4 [5]: 0 n (%)
- Fatigue, all grades [5]: 3 (17) n (%)
- Fatigue, grade 3/4 [5]: 0 n (%)
- Headache, all grades [5]: 0 n (%)
- Headache, grade 3/4 [5]: 0 n (%)
- Hypoalbuminemia, all grades [5]: 1 (6) n (%)
- Hypoalbuminemia, grade 3/4 [5]: 0 n (%)
- Lipase increased, all grades [5]: 1 (6) n (%)
- Lipase increased, grade 3/4 [5]: 0 n (%)
- Localized edema, all grades [5]: 2 (11) n (%)
- Localized edema, grade 3/4 [5]: 0 n (%)
- Maculo‐papular rash, all grades [5]: 2 (11) n (%)
- Maculo‐papular rash, grade 3/4 [5]: 0 n (%)
- Myalgia, all grades [5]: 2 (11) n (%)
- Myalgia, grade 3/4 [5]: 0 n (%)
- Nausea, all grades [5]: 6 (33) n (%)
- Nausea, grade 3/4 [5]: 0 n (%)
- Odynophagia, all grades [5]: 0 n (%)
- Odynophagia, grade 3/4 [5]: 0 n (%)
- Peripheral edema, all grades [5]: 4 (22) n (%)
- Peripheral edema, grade 3/4 [5]: 0 n (%)
- Pyrexia, all grades [5]: 0 n (%)
- Pyrexia, grade 3/4 [5]: 0 n (%)
- Stomatitis, all grades [5]: 1 (6) n (%)
- Stomatitis, grade 3/4 [5]: 0 n (%)
- Thrombocytopenia, all grades [5]: 0 n (%)
- Thrombocytopenia, grade 3/4 [5]: 0 n (%)
- Total protein decreased, all grades [5]: 0 n (%)
- Total protein decreased, grade 3/4 [5]: 0 n (%)
- Upper abdominal pain, all grades [5]: 0 n (%)
- Upper abdominal pain, grade 3/4 [5]: 0 n (%)
- Vomiting, all grades [5]: 4 (22) n (%)
- Vomiting, grade 3/4 [5]: 0 n (%)
- lipase increase, grade 3 or 4 (suspected study drug‐related, dose‐expansion cohorts): 5%
